Measured values from publication PMC6047365 (Biochemistry and Biophysics Reports, 2018).
Like-named read-outs stand apart in the source and are kept apart here.

What was measured:
DENV RNA replication = assay: DENV/Gaussia luciferase; type: cell-based; settings: Dengue virus, BHK-21, 72 h, read-out: EC50 DENV
Method in brief: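 BHK-21 cells were seeded at 1×10^4 per well in triplicate and transfected with the DENV replicon plasmid DGL2. At 24 h post-transfection they were treated with several concentrations of test compound for 72 h, then Gaussia luciferase was measured. Signal was expressed relative to untreated cells (100%), mean±SD of triplicates, and EC50 was derived.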

HBV/NL virus entry = assay: HBV/NL reporter assay, entry step; type: cell-based, hepatitis B virus; settings: HBV/NL-infected HepG2/NTCPmyc cells, NL activity
Method in brief: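 Reporter HBV/NL virus came from supernatant of HepG2 cells cotransfected with pUC1.2HBV/NL and pUC1.2HBVΔε. HepG2/NTCPmyc cells were infected at 10–100 genome equivalents with 4% PEG8000 and 2% DMSO overnight, with test compound applied per the entry-step schedule. NanoLuc activity was read with Nano-Glo, relative to untreated cells (100%), mean±SD of triplicates. P was computed vs. untreated.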

HBV = HBV replication assay; type: cell-based; settings: Hepatitis B virus, HepG2, read-out: EC50 HBV
Method in brief: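 Inoculum was HBV from HepG2.2.15 supernatant, given at 1000 genome equivalents/cell in medium with 4% PEG8000 and 2% DMSO for 24 h. Medium was then replaced and cells were cultured 8 days. Cellular DNA was extracted and HBV DNA quantified by real-time qPCR. Results were taken relative to untreated cells (100%), mean±SD of triplicates.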

[1] = system: HBV/NL, covalently closed circular DNA formation to translation of viral mRNAs; assay: HBV/NL reporter assay, after entry to translation steps; type: cell-based, hepatitis B virus; settings: HBV/NL-infected HepG2/NTCPmyc cells, NL activity
HCV RNA replication [2] = settings: read-out: EC50 HCV (Li23), Li23 cell-derived assays, cited from earlier work
[3] = compared with N-89; ref [3]; cited from earlier work
[4] = Cell count after trypan blue dye treatment; type: cell-based; settings: human, HepG2/NTCP cells
Li23 = settings: read-out: CC50 HCV (Li23), Li23 cell-derived assays, cited from earlier work
JEV RNA replication = assay: JEV replicon Firefly luciferase; type: cell-based; settings: Japanese encephalitis virus, 72 h, read-out: EC50 JEV
Method in brief: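 JEV replicon cells (BHKMuarPACLuc rep, maintained with puromycin 10 μg/ml) were seeded at 1×10^5 per well in triplicate. They were treated with several concentrations of test compound for 72 h, then firefly luciferase was measured. Activity was expressed relative to untreated cells (100%), mean±SD of triplicates, and EC50 was derived.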

HCV RNA replication [5] = settings: read-out: EC50 HCV (HuH-7), HuH-7 cell-derived assays, cited from earlier work
HEV RNA replication = assay: HEV/NanoLuc luciferase; type: cell-based; settings: Hepatitis E virus, PLC-PRF-5, 72 h, read-out: EC50 HEV
Method in brief: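 HEV replicon RNA was electroporated into PLC/PRF/5 cells, which were plated at 2.5×10^4 per well in triplicate. Cells were treated with several concentrations of test compound for 72 h, and NanoLuc was read by Nano-Glo. Signal was taken relative to untreated cells (100%), mean±SD of triplicates, and EC50 was derived.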

HuH-7 = settings: read-out: CC50 HCV (HuH-7), HuH-7 cell-derived assays, cited from earlier work
[6] = CellTiter 96 AQueous one solution cell proliferation assay; type: cell-based; settings: human, PLC/PRF/5 cells
Method in brief: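 PLC/PRF/5 cells seeded at 2.5×10^4 per well in triplicate and exposed to several concentrations of test compound for 72 h. Viability was read by the CellTiter 96 AQueous one solution assay. Values were taken relative to untreated cells (100%), given as mean±SD of triplicates, and CC50 was derived from the curves.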

## OCCCCCCC1COOC2(CCCCCCCCCCC2)OOC1 [N-251, 6-(1,2,6,7-tetraoxaspiro[7.11]nonadec-4-yl)hexan-1-ol]
DENV RNA replication
  EC50: 6.5 µM
HBV/NL virus entry
  Effect on the process of virus entry: did not prevent the process of virus entry
HBV
  EC50: 1.9 µM
[1]
  Effect on the process of covalently closed circular DNA formation to translation of viral mRNAs: not inhibited
HCV RNA replication [2]; ref Ueda et al. [4]
  EC50: 0.059 to 0.29 µM
[3]
  Water solubility: higher water solubility than N-89
[4]
  CC50 at 9 days: 16 µM
Li23; ref Ueda et al. [4]
  CC50: 1.1 to 2.8 µM
JEV RNA replication
  EC50: 15 µM
HCV RNA replication [5]; ref Ueda et al. [4]
  EC50: 0.14 to 0.98 µM
HEV RNA replication
  EC50: 13 µM
HuH-7; ref Ueda et al. [4]
  CC50: 0.49 to 3.8 µM
[6]
  CC50 at 72 h: 56 µM

## NC(=O)c1ncn([C@@H]2O[C@H](CO)[C@@H](O)[C@H]2O)n1 [RBV, Ribavirin, reference compound]
DENV RNA replication
  EC50: 15 µM
HBV
  EC50: > 100 µM
HCV RNA replication [2]; ref Mori et al. [16]
  EC50: 8.7 to 15.9 µM
[4]
  CC50 at 9 days: > 100 µM
Li23; ref Mori et al. [16]
  CC50: > 100 µM
JEV RNA replication
  EC50: 22 µM
HCV RNA replication [5]; ref Mori et al. [16]
  EC50: > 100 µM
HEV RNA replication
  EC50: 19 µM
HuH-7; ref Mori et al. [16]
  CC50: > 100 µM
[6]
  CC50 at 72 h: > 100 µM
